Source: ChEMBL document CHEMBL1149868, “Synthesis and in vitro anti-leishmanial activity of 1-[5-(5-nitrofuran-2-yl)-1,3,4-thiadiazol-2-yl]- and 1-[5-(5-nitrothiophen-2-yl)-1,3,4-thiadiazol-2-yl]-4-aroylpiperazines” (Bioorg Med Chem, 2008)
Active and inactive are the calls of the source. The calls are words filed in the database; no cut-off is given here.

Tests used:
[1] = Cytotoxicity against mouse macrophages assessed as cell death at 34.44 uM after 24 hrs by MTT colorimetric assay; assay type: cell-based; details: macrophage
[2] = Partition coefficient, log p of the compound; assay type: physicochemical; details: octanol/water
Leishmania major [3] = experiment: Antileishmanial activity against Leishmania major MRHO/IR/75/ER promastigotes by MTT assay; assay type: functional, organism-based
Outline: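 L. major MRHO/IR/75/ER promastigotes from early log phase, 2×10^6/mL, in phenol red free RPMI 1640 with 10% FBS, 2 mM glutamine, pH ~7.2 and antibiotics. Exposed to serial drug dilutions for 24 h at 25 °C. MTT (0.5 mg/mL) added for 4 h at 37 °C, pellet dissolved in DMSO, A492 read. Two or more independent experiments in triplicate; IC50 by linear regression, means ± SD.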

[4] = Cytotoxicity against mouse macrophages assessed as cell death at 24.69 uM after 24 hrs by MTT colorimetric assay; assay type: cell-based; details: macrophage
Leishmania major [5] = experiment: Antileishmanial activity against Leishmania major amastigotes assessed as decrease in infectivity in mouse macrophages after 24 hrs; assay type: functional, organism-based
Leishmania major [6] = experiment: Antileishmanial activity against Leishmania major amastigotes in mouse macrophages assessed as decrease in infectivity index after 24 hrs; assay type: functional, organism-based
[7] = Cytotoxicity against mouse macrophages assessed as cell death at 11.69 uM after 24 hrs by MTT colorimetric assay; assay type: cell-based; details: macrophage
Leishmania major [8] = experiment: Antileishmanial activity against Leishmania major MRHO/IR/75/ER amastigotes by Giemsa staining
[9] = Cytotoxicity against mouse macrophages assessed as cell death at 13.19 uM after 24 hrs by MTT colorimetric assay; assay type: cell-based; details: macrophage
[10] = Cytotoxicity against mouse macrophages assessed as cell death at 23.78 uM after 24 hrs by MTT colorimetric assay; assay type: cell-based; details: macrophage
[11] = Cytotoxicity against mouse macrophages assessed as cell death at 19.18 uM after 24 hrs by MTT colorimetric assay; assay type: cell-based; details: macrophage
[12] = Cytotoxicity against mouse macrophages assessed as cell death at >50 uM after 24 hrs by MTT colorimetric assay; assay type: cell-based; details: macrophage
[13] = Cytotoxicity against mouse macrophages assessed as cell death at 11.75 uM after 24 hrs by MTT colorimetric assay; assay type: cell-based; details: macrophage
[14] = Cytotoxicity against mouse macrophages assessed as cell death at 13.11 uM after 24 hrs by MTT colorimetric assay; assay type: cell-based; details: macrophage
[15] = Cytotoxicity against mouse macrophages assessed as cell death at 28.26 uM after 24 hrs by MTT colorimetric assay; assay type: cell-based; details: macrophage
[16] = Cytotoxicity against mouse macrophages assessed as cell death at 26.22 uM after 24 hrs by MTT colorimetric assay; assay type: cell-based; details: macrophage
[17] = Cytotoxicity against mouse macrophages assessed as cell death at 10.73 uM after 24 hrs by MTT colorimetric assay; assay type: cell-based; details: macrophage
[18] = Cytotoxicity against mouse macrophages assessed as cell death at 30 uM after 24 hrs by MTT colorimetric assay; assay type: cell-based; details: macrophage
Outline: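 Mouse peritoneal macrophages were seeded at 2×10^5 cells/well and allowed to adhere. Medium was then replaced with compound-containing medium and cells were incubated 24 h at 37 °C in humidified 5% CO2. Controls received medium plus DMSO. Viability was read by MTT. % cell death = (control viability − treated viability)/control viability. Values are means ± SD.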

[19] = Cytotoxicity against mouse macrophages assessed as cell death at 25 uM after 24 hrs by MTT colorimetric assay; assay type: cell-based; details: macrophage
[20] = Cytotoxicity against mouse macrophages assessed as cell death at 24.11 uM after 24 hrs by MTT colorimetric assay; assay type: cell-based; details: macrophage

Compound	logP [2]	IC50 (Leishmania major [3]) [µM]	Activity (Leishmania major [5])	Activity (Leishmania major [6])	Activity (Leishmania major [8])	also measured
O=C(c1cccc(Cl)c1)N1CCN(c2nnc(-c3ccc([N+](=O)[O-])o3)s2)CC1	1.95	13.2	Active	Active	Active	Activity [9]: 9.7%
O=C(c1cccs1)N1CCN(c2nnc(-c3ccc([N+](=O)[O-])o3)s2)CC1	0.78	19.2				Activity [11]: 2.4%
O=C(c1ccc(Cl)s1)N1CCN(c2nnc(-c3ccc([N+](=O)[O-])o3)s2)CC1	1.92	11.8	Active	Active	Active	Activity [13]: 7.6%
O=C(c1ccc(Br)s1)N1CCN(c2nnc(-c3ccc([N+](=O)[O-])o3)s2)CC1	2.22	13.1	Active	Active	Active	Activity [14]: 7.7%
O=C(c1ccc(Cl)cc1)N1CCN(c2nnc(-c3ccc([N+](=O)[O-])o3)s2)CC1	1.95	26.2				Activity [16]: 9.7%
MEGLUMINE ANTIMONATE						Activity [18]: 40.4%

Further lines, with some results ahead:

logP [2]	Compound	IC50 (Leishmania major [3]) [µM]	Activity (Leishmania major [5])	Activity (Leishmania major [6])	Activity (Leishmania major [8])	also measured
2.29	O=C(c1ccccc1Cl)N1CCN(c2nnc(-c3ccc([N+](=O)[O-])s3)s2)CC1	34.4				Activity [1]: 6.1%
2.57	O=C(c1ccc(Br)s1)N1CCN(c2nnc(-c3ccc([N+](=O)[O-])s3)s2)CC1	24.7				Activity [4]: 9.2%
2.17	O=C(c1ccccc1)N1CCN(c2nnc(-c3ccc([N+](=O)[O-])o3)s2)CC1	11.7	Active	Active	Active	Activity [7]: 7.1%
2.27	O=C(c1ccc(Cl)s1)N1CCN(c2nnc(-c3ccc([N+](=O)[O-])s3)s2)CC1	23.8				Activity [10]: 9.8%
2.29	O=C(c1cccc(Cl)c1)N1CCN(c2nnc(-c3ccc([N+](=O)[O-])s3)s2)CC1	> 50				Activity [12]: 5.5%
1.13	O=C(c1cccs1)N1CCN(c2nnc(-c3ccc([N+](=O)[O-])s3)s2)CC1	28.3				Activity [15]: 8.7%
1.95	O=C(c1ccccc1Cl)N1CCN(c2nnc(-c3ccc([N+](=O)[O-])o3)s2)CC1	10.7	Active	Active	Active	Activity [17]: 8.7%
2.52	O=C(c1ccccc1)N1CCN(c2nnc(-c3ccc([N+](=O)[O-])s3)s2)CC1	25				Activity [19]: 8.9%
2.29	O=C(c1ccc(Cl)cc1)N1CCN(c2nnc(-c3ccc([N+](=O)[O-])s3)s2)CC1	24.1				Activity [20]: 7.2%
